Measurements as given in ChEMBL document CHEMBL5696444 (Nat Commun, 2017).

How the values were obtained:
[1] = biological target: CDK7/Cyclin H/MNAT1 (Homo sapiens) (UniProt P51946+P50613+P51948); assay: Inhibition of CDK7/cyclin H/MNAT1 (unknown origin) at 1000 nM in the presence of ATP by Kinome scan method relative to control; assay type: protein-complex assay
[2] = biological target: Tyrosine-protein kinase JAK1 (Homo sapiens) (UniProt P23458); assay: Inhibition of JAK1 (unknown origin) at 100 nM in the presence of ATP by Kinome scan method relative to control
Sequence of Tyrosine-protein kinase JAK1 (Homo sapiens) (P23458 whole entry): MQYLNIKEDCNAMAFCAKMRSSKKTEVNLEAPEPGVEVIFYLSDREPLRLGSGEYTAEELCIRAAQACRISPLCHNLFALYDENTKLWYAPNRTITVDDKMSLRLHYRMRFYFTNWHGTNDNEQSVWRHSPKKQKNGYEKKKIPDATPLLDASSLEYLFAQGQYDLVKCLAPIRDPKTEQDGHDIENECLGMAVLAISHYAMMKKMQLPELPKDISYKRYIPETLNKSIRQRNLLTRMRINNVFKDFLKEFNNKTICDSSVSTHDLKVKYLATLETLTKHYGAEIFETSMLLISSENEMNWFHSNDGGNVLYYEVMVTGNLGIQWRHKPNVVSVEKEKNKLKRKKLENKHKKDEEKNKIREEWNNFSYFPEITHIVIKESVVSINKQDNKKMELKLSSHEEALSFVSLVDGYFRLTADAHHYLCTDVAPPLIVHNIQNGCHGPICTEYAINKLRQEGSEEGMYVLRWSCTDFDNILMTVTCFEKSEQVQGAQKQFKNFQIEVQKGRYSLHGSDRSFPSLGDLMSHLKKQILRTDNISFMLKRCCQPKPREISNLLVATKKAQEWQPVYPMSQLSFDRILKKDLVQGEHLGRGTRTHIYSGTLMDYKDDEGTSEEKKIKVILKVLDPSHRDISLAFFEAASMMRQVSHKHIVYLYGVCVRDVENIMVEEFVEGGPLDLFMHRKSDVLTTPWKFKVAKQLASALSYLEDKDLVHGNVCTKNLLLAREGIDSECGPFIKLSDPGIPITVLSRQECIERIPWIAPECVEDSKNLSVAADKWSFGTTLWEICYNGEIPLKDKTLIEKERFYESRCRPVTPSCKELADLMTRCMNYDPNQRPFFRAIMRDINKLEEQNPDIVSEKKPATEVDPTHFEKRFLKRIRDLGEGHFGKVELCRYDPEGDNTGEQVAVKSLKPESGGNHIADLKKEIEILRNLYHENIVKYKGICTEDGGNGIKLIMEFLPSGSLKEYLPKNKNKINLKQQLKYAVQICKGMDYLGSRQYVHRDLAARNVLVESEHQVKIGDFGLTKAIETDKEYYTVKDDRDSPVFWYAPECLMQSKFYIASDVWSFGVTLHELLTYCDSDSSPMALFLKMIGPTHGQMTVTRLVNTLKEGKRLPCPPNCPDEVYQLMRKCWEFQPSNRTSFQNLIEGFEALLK

[3] = biological target: Fibroblast growth factor receptor 1 (Homo sapiens) (UniProt P11362); assay: Inhibition of FGFR1 (unknown origin) at 100 nM in the presence of ATP by Kinome scan method relative to control
Sequence of Fibroblast growth factor receptor 1 (Homo sapiens) (P11362 22-822 limits assumed): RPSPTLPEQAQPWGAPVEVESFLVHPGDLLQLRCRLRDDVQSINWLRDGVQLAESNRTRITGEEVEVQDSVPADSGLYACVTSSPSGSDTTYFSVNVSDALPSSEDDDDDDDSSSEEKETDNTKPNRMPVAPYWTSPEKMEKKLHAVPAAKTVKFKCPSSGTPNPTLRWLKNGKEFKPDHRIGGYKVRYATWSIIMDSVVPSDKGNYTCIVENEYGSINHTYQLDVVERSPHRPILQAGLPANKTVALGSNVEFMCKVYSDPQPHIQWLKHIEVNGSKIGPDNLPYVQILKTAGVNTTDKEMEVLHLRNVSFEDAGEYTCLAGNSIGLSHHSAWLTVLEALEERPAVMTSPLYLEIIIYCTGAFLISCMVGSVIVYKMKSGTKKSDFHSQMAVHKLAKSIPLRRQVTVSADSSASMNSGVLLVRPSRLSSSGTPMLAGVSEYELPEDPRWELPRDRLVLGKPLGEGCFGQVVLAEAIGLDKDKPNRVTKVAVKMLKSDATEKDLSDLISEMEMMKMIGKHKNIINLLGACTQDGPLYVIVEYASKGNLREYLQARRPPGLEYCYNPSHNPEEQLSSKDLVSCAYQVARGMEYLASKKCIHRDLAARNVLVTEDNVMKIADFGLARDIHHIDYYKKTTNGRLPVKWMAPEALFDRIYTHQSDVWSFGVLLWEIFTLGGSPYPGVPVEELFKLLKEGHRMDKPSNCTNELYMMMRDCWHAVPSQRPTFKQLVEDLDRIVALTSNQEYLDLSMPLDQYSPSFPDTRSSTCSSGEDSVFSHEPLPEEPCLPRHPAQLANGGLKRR

[4] = biological target: Glycogen synthase kinase-3 beta (Homo sapiens) (UniProt P49841); assay: Inhibition of GSK3B (unknown origin) at 1000 nM in the presence of ATP by Kinome scan method relative to control
[5] = biological target: Dual specificity tyrosine-phosphorylation-regulated kinase 3 (Homo sapiens) (UniProt O43781); assay: Inhibition of DYRK3 (unknown origin) at 123 nM in the presence of ATP by Kinome scan method relative to control; conditions: time > 6.0 hrs
Sequence of Dual specificity tyrosine-phosphorylation-regulated kinase 3 (Homo sapiens) (O43781 whole entry): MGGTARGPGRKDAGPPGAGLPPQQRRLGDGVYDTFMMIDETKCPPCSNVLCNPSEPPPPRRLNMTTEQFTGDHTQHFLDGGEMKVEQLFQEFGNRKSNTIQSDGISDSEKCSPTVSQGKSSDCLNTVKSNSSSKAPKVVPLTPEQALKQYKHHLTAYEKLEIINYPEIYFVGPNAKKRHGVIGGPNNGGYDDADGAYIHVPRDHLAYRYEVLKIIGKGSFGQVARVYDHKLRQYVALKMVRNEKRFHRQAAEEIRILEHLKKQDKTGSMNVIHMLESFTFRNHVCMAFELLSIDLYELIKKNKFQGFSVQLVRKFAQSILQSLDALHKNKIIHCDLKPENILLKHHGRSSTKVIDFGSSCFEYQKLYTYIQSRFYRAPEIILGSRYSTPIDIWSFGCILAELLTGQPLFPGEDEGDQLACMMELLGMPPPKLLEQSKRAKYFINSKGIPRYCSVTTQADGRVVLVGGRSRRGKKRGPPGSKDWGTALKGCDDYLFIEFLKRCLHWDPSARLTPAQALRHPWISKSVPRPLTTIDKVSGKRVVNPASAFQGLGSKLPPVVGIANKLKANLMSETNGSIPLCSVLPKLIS

[6] = biological target: Dual specificity protein kinase CLK1 (Homo sapiens) (UniProt P49759); assay: Inhibition of CLK (unknown origin) in human 184-hTERT cells assessed as induction in alternative splicing effect in MRPS10-GUCA1B level incubated for 6 hrs by RT-PCR analysis; assay type: cell-based; conditions: dose 0.2-5 µM
Sequence of Dual specificity protein kinase CLK1 (Homo sapiens) (P49759 whole entry, looked up, canonical isoform): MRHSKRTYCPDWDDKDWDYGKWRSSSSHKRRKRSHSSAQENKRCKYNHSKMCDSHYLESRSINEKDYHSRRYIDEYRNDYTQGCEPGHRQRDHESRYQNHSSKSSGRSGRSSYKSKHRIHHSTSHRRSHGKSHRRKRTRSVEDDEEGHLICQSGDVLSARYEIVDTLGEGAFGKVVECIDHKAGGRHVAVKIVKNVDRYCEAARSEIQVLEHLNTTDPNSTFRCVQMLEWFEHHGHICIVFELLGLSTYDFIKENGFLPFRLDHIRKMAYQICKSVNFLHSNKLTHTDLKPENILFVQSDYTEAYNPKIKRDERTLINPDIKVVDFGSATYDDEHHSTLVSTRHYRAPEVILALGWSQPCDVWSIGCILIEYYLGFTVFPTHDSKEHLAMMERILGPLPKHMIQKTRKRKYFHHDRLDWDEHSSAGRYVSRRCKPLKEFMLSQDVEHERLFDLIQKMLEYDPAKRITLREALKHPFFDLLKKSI
Outline: (§1)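 Cells exposed to graded T3 concentrations for 6 h (chosen to avoid cytotoxicity), with a DMSO vehicle control. Total RNA was reverse-transcribed with oligo-dT primers. Targeted splice or conjoined-gene products were quantified by real-time qPCR or by targeted next-generation sequencing. Conjoined-gene isoform expression was normalized to a sequenced housekeeping gene.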

[7] = species on record: Homo sapiens; assay: Inhibition of CDK2/cyclin A (unknown origin) at 1000 nM in the presence of ATP by Kinome scan method relative to control
[8] = test system: HCT-116; assay: Induction of cell cycle arrest in human HCT-116 cells assessed as sub G0/G1 phase at 0.5 uM incubated for 6 hrs by flow cytometry analysis (Rvb=1.6%); assay type: functional
[9] = biological target: Interleukin-1 receptor-associated kinase 4 (Homo sapiens) (UniProt Q9NWZ3); assay: Inhibition of IRAK4 (unknown origin) at 1000 nM in the presence of ATP by Kinome scan method relative to control
Sequence of Interleukin-1 receptor-associated kinase 4 (Homo sapiens) (Q9NWZ3 whole entry): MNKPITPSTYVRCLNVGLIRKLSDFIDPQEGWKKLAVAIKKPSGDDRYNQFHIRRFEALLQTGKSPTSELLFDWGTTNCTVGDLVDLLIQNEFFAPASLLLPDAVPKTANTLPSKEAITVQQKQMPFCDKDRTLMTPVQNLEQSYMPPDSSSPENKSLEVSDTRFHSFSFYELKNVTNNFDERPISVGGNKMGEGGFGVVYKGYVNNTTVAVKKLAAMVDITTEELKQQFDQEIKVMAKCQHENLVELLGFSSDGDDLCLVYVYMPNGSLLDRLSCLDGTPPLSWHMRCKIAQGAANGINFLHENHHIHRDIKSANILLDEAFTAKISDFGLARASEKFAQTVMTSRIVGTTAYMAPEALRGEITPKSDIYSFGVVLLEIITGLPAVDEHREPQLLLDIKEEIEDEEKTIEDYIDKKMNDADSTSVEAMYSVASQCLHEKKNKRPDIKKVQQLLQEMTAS

[10] = biological target: Serine/threonine-protein kinase Chk1 (Homo sapiens) (UniProt O14757); assay: Inhibition of CHEK1 (unknown origin) at 1000 nM in the presence of ATP by Kinome scan method relative to control
[11] = test system: HCT-116; assay: Induction of cell cycle arrest in human HCT-116 cells assessed as G2/M phase at 10 uM incubated for 6 hrs by flow cytometry analysis (Rvb=25.8%); assay type: functional
[12] = biological target: Serine/threonine-protein kinase Nek2 (Homo sapiens) (UniProt P51955); assay: Inhibition of NEK2 (unknown origin) at 100 nM in the presence of ATP by Kinome scan method relative to control
Sequence of Serine/threonine-protein kinase Nek2 (Homo sapiens) (P51955 whole entry): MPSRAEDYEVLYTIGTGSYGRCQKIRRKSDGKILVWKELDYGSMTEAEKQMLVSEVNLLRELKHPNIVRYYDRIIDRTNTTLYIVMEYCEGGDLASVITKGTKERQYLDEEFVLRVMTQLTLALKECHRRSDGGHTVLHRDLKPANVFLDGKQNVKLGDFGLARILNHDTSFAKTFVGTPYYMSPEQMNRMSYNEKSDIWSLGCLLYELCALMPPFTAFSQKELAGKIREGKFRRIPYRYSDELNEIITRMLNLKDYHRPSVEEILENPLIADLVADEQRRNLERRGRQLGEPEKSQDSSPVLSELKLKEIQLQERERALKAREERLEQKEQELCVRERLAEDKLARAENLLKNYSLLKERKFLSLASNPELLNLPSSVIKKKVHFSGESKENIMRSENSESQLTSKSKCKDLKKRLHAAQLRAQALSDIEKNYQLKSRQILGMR

[13] = biological target: Serine/threonine-protein kinase PLK1 (Homo sapiens) (UniProt P53350); assay: Inhibition of PLK1 (unknown origin) at 100 nM in the presence of ATP by Kinome scan method relative to control
[14] = biological target: Mitogen-activated protein kinase 8 (Homo sapiens) (UniProt P45983); assay: Inhibition of MAPK8 (unknown origin) at 1000 nM in the presence of ATP by Kinome scan method relative to control
Sequence of Mitogen-activated protein kinase 8 (Homo sapiens) (P45983 whole entry): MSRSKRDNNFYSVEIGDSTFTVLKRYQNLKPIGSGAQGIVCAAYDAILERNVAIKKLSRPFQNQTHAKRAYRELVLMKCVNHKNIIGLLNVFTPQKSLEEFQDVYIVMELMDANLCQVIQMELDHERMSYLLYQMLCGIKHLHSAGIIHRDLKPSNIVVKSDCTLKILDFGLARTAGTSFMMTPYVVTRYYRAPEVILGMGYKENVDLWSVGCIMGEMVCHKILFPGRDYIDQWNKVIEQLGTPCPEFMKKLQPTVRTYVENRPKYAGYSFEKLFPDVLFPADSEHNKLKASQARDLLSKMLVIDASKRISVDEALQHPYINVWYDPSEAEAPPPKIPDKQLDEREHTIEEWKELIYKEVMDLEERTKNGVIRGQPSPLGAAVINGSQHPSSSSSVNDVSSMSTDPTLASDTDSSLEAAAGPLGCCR

[15] = biological target: Protein kinase C theta type (Homo sapiens) (UniProt Q04759); assay: Inhibition of PRKCQ (unknown origin) at 100 nM in the presence of ATP by Kinome scan method relative to control
[16] = biological target: SRSF protein kinase 2 (Homo sapiens) (UniProt P78362); assay: Inhibition of SRPK2 (unknown origin) at 1110 nM in the presence of ATP by Kinome scan method relative to control; conditions: time > 6.0 hrs
Sequence of SRSF protein kinase 2 (Homo sapiens) (P78362 whole entry, looked up): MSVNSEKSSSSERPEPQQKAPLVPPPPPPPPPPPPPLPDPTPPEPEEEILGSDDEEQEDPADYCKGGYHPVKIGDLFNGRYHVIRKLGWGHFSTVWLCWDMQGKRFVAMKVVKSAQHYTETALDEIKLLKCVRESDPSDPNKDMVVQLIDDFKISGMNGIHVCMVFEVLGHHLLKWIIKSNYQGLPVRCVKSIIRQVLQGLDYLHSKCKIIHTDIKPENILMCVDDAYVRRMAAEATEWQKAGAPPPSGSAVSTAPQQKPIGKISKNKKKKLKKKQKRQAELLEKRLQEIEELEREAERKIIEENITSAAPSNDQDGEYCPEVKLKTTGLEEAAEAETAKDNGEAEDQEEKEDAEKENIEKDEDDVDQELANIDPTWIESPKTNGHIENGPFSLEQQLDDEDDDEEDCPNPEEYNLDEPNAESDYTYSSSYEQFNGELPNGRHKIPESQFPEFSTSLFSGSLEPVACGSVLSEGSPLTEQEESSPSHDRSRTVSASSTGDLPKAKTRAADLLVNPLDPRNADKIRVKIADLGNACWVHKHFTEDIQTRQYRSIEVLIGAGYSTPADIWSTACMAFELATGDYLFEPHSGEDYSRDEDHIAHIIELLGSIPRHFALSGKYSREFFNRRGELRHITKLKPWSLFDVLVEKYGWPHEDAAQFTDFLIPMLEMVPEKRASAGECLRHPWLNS

[17] = test system: HCT-116; assay: Induction of apoptosis in human HCT-116 cells assessed as late apoptosis at 0.1 uM incubated for > 6 hrs by annexin V/PI staining based analysis (Rvb=6.12%); assay type: functional
[18] = test system: HCT-116; assay: Induction of cell cycle arrest in human HCT-116 cells assessed as S phase at 5 uM incubated for 6 hrs by flow cytometry analysis (Rvb=39.3%); assay type: functional
[19] = biological target: Aurora kinase B (Homo sapiens) (UniProt Q96GD4); assay: Inhibition of AURKB (unknown origin) at 100 nM in the presence of ATP by Kinome scan method relative to control
[20] = test system: HCT-116; assay: Induction of cell cycle arrest in human HCT-116 cells assessed as G0/G1 phase at 0.1 uM incubated for 6 hrs by flow cytometry analysis (Rvb=35.0%); assay type: functional
[21] = test system: HCT-116; assay: Induction of apoptosis in human HCT-116 cells assessed as viable cells at 10 uM incubated for > 6 hrs by annexin V/PI staining based analysis (Rvb=90.04%); assay type: functional; conditions: read-out: Activity
[22] = test system: HCT-116; assay: Induction of cell cycle arrest in human HCT-116 cells assessed as sub G0/G1 phase at 5 uM incubated for 24 hrs by flow cytometry analysis (Rvb=2.5%); assay type: functional
[23] = biological target: Ribosomal protein S6 kinase beta-1 (Homo sapiens) (UniProt P23443); assay: Inhibition of RPS6KB1 (unknown origin) at 1000 nM in the presence of ATP by Kinome scan method relative to control
[24] = biological target: Mitogen-activated protein kinase 9 (Homo sapiens) (UniProt P45984); assay: Inhibition of MAPK9 (unknown origin) at 1000 nM in the presence of ATP by Kinome scan method relative to control
[25] = biological target: Dual specificity protein kinase CLK1 (Homo sapiens) (UniProt P49759); assay: Inhibition of CLK (unknown origin) in human 184-hTERT cells assessed as induction in alternative splicing effect in S6K skipped exon incubated for 6 hrs by RT-PCR analysis; assay type: cell-based; conditions: dose 0.2-5 µM; outline: as §1
[26] = biological target: Homeodomain-interacting protein kinase 1 (Homo sapiens) (UniProt Q86Z02); assay: Inhibition of HIPK1 (unknown origin) at 100 nM in the presence of ATP by Kinome scan method relative to control
[27] = biological target: Protein kinase C alpha type (Homo sapiens) (UniProt P17252); assay: Inhibition of PRKCA (unknown origin) at 100 nM in the presence of ATP by Kinome scan method relative to control
[28] = test system: HCT-116; assay: Induction of cell cycle arrest in human HCT-116 cells assessed as G0/G1 phase at 1 uM incubated for 24 hrs by flow cytometry analysis (Rvb=35.7%); assay type: functional
[29] = test system: HCT-116; assay: Induction of cell cycle arrest in human HCT-116 cells assessed as sub G0/G1 phase at 10 uM incubated for 6 hrs by flow cytometry analysis (Rvb=1.6%); assay type: functional
[30] = biological target: Dual specificity tyrosine-phosphorylation-regulated kinase 3 (Homo sapiens) (UniProt O43781); assay: Inhibition of DYRK3 (unknown origin) at 1110 nM in the presence of ATP by Kinome scan method relative to control; conditions: time > 6.0 hrs
[31] = test system: HCT-116; assay: Induction of cell cycle arrest in human HCT-116 cells assessed as G2/M phase at 1 uM incubated for 6 hrs by flow cytometry analysis (Rvb=25.8%); assay type: functional
[32] = Stability of compound in tissue culture medium assessed as remaining parent compound at 5.30 uM incubated for 48 hrs; assay type: physicochemical; conditions: read-out: Stability

Q: For `CN1CCN(C(=O)C(C)(C)c2ccc(C(=O)Nc3cn4cc(-c5ccncc5)ccc4n3)cc2)CC1` [T3-CLK], which inhibition [1] is on record?
A: -3%

Q: And the inhibition [2]?
A: 11%

Q: And the inhibition [3]?
A: 4%

Q: What about the inhibition [4] of the same molecule?
A: -3%

Q: What about the inhibition [5] of the same molecule?
A: -2%

Q: And the inhibition [6]?
A: Dose-Dependent Effect

Q: And the inhibition [7]?
A: 3%

Q: What about the Activity [8] of the same molecule?
A: 1.6%

Q: What about the inhibition [9] of the same molecule?
A: 42%

Q: And the inhibition [10]?
A: 18%

Q: And the Activity [11]?
A: 26.3%

Q: What about the inhibition [12] of the same molecule?
A: 12%

Q: And the inhibition [13]?
A: 8%

Q: What about the inhibition [14] of the same molecule?
A: 3%

Q: What about the inhibition [15] of the same molecule?
A: 5%

Q: What about the inhibition [16] of the same molecule?
A: 5%

Q: And the Activity [17]?
A: 8.29%

Q: What about the Activity [18] of the same molecule?
A: 37.4%

Q: And the inhibition [19]?
A: 7%

Q: And the Activity [20]?
A: 24%

Q: What about the viability at 10 µM [21] of the same molecule?
A: 87.3%

Q: What about the Activity [22] of the same molecule?
A: 20.9%

Q: And the inhibition [23]?
A: 1%

Q: And the inhibition [24]?
A: -1%

Q: And the inhibition [25]?
A: Dose-Dependent Effect

Q: What about the inhibition [26] of the same molecule?
A: -1%

Q: And the inhibition [27]?
A: 4%

Q: What about the Activity [28] of the same molecule?
A: 7.3%

Q: And the Activity [29]?
A: 1.7%

Q: And the inhibition [30]?
A: 4%

Q: And the Activity [31]?
A: 34.6%

Q: What about the remaining at 48 h, 5.3 µM [32] of the same molecule?
A: 98.7%
